# Source: ChEMBL document CHEMBL1126990, “Design and synthesis of 18F-labeled neurotoxic analogs of MPTP” (J Med Chem, 1993)
# Assays:
# Mus musculus [1] = species on record: Mus musculus; experiment: Biodistribution of [18F]-radiolabeled compound in the mouse intestine after 15 minutes (average uptake in (%injected dose)/(% body weight); assay type: ADME, organism-based; conditions: in vivo, 0.25 h
# Summary of the method: (§1)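 Adult male C57 Black mice (about 20 g), anesthetized with 1 mg sodium pentobarbital ip, given 0.1 mL (~0.05 mCi) tracer via tail vein. Killed by cervical dislocation at set times (5–90 min). Organs sampled, counted, weighed. Injected dose measured against weighed standards, minus residual tail activity. %id/g multiplied by body weight gives normalized uptake. Mean ± SD, N = 3 (N = 2 at 5 min).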
# Mus musculus [2] = species on record: Mus musculus; experiment: Biodistribution of [18F]-radiolabeled compound in the mouse heart after 5 minutes (average uptake in (%injected dose)/(% body weight); assay type: ADME, organism-based; conditions: in vivo; summary of the method: as §1
# Mus musculus [3] = species on record: Mus musculus; experiment: Biodistribution of [18F]-radiolabeled compound in the mouse heart after 60 minutes (average uptake in (%injected dose)/(% body weight); assay type: ADME, organism-based; conditions: in vivo, 1 h; summary of the method: as §1
# Mus musculus [4] = species on record: Mus musculus; experiment: Biodistribution of [18F]-radiolabeled compound in the mouse kidney after 30 minutes (average uptake in (%injected dose)/(% body weight); assay type: ADME, organism-based; conditions: in vivo, 0.5 h; summary of the method: as §1
# Mus musculus [5] = species on record: Mus musculus; experiment: Biodistribution of [18F]-radiolabeled compound in the mouse bone after 60 minutes (average uptake in (%injected dose)/(% body weight); assay type: ADME, organism-based, Bone element; conditions: in vivo, 1 h; summary of the method: as §1
# Mus musculus [6] = species on record: Mus musculus; experiment: Biodistribution of [18F]-radiolabeled compound in the mouse brain after 90 minutes (average uptake in (%injected dose)/(% body weight); assay type: ADME, organism-based; conditions: in vivo, 1.5 h; summary of the method: as §1
# Mus musculus [7] = species on record: Mus musculus; experiment: Biodistribution of [18F]-radiolabeled compound in the mouse intestine after 30 min (average uptake in (%injected dose)/(% body weight); assay type: ADME, organism-based; conditions: in vivo, 0.5 h; summary of the method: as §1
# Mus musculus [8] = species on record: Mus musculus; experiment: Biodistribution of [18F]-radiolabeled compound in the mouse brain after 60 minutes (average uptake in (%injected dose)/(% body weight); assay type: ADME, organism-based; conditions: in vivo, 1 h; summary of the method: as §1
# Rattus norvegicus = species on record: Rattus norvegicus; experiment: Maximal rate (Vmax) for oxidation by rat liver MAO (results are means of number of separate experiments, n=4) (*p<0.01); assay type: ADME
# Summary of the method: (§2)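 Rat liver MAO (crude P2 mitochondrial fraction from adult male Wistar rats, in pH 7.4 phosphate buffer) incubated with substrate at 30 μM to 5 mM; colorimetric detection of H2O2 formed. Blanks contained 0.1 mM pargyline. Vmax and Km from linear regression of Lineweaver-Burk plots; means ± SE of n separate experiments; ANOVA with post-hoc Scheffe test.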
# Mus musculus [9] = species on record: Mus musculus; experiment: Biodistribution of [18F]-radiolabeled compound in the mouse kidney after 15 minutes (average uptake in (%injected dose)/(% body weight); assay type: ADME, organism-based; conditions: in vivo, 0.25 h; summary of the method: as §1
# [10] = Ratio between Vmax and Km; assay type: ADME; summary of the method: as §2
# Mus musculus [11] = species on record: Mus musculus; experiment: Biodistribution of [18F]-radiolabeled compound in the mouse lung after 60 minutes (average uptake in (%injected dose)/(% body weight); assay type: ADME, organism-based; conditions: in vivo, 1 h; summary of the method: as §1
# Mus musculus [12] = species on record: Mus musculus; experiment: Biodistribution of [18F]-radiolabeled compound in the mouse blood after 15 minutes (average uptake in (%injected dose)/(% body weight); assay type: ADME, organism-based; conditions: in vivo, 0.25 h; summary of the method: as §1
# Mus musculus [13] = species on record: Mus musculus; experiment: Biodistribution of [18F]-radiolabeled compound in the mouse muscle after 30 minutes (average uptake in (%injected dose)/(% body weight); assay type: ADME, organism-based, Muscle tissue; conditions: in vivo, 0.5 h; summary of the method: as §1
# Mus musculus [14] = species on record: Mus musculus; experiment: Biodistribution of [18F]-radiolabeled compound in the mouse lung after 5 minutes (average uptake in (%injected dose)/(% body weight); assay type: ADME, organism-based; conditions: in vivo; summary of the method: as §1
# Mus musculus [15] = species on record: Mus musculus; experiment: Biodistribution of [18F]-radiolabeled compound in the mouse heart after 90 minutes (average uptake in (%injected dose)/(% body weight); assay type: ADME, organism-based; conditions: in vivo, 1.5 h; summary of the method: as §1
# Mus musculus [16] = species on record: Mus musculus; experiment: Biodistribution of [18F]-radiolabeled compound in the mouse lung after 30 minutes (average uptake in (%injected dose)/(% body weight); assay type: ADME, organism-based; conditions: in vivo, 0.5 h; summary of the method: as §1
# Mus musculus [17] = species on record: Mus musculus; experiment: Biodistribution of [18F]-radiolabeled compound in the mouse liver after 5 minutes (average uptake in (%injected dose)/(% body weight); assay type: ADME, organism-based; conditions: in vivo; summary of the method: as §1
# Mus musculus [18] = species on record: Mus musculus; experiment: Biodistribution of [18F]-radiolabeled compound in the mouse bone after 5 minutes (average uptake in (%injected dose)/(% body weight); assay type: ADME, organism-based, Bone element; conditions: in vivo; summary of the method: as §1
# Mus musculus [19] = species on record: Mus musculus; experiment: Biodistribution of [18F]-radiolabeled compound in the mouse spleen after 5 minutes (average uptake in (%injected dose)/(% body weight); assay type: ADME, organism-based; conditions: in vivo; summary of the method: as §1
# Mus musculus [20] = species on record: Mus musculus; experiment: Biodistribution of [18F]-radiolabeled compound in the mouse heart after 15 minutes (average uptake in (%injected dose)/(% body weight); assay type: ADME, organism-based; conditions: in vivo, 0.25 h; summary of the method: as §1
# Mus musculus [21] = species on record: Mus musculus; experiment: Biodistribution of [18F]-radiolabeled compound in the mouse spleen after 90 minutes (average uptake in (%injected dose)/(% body weight); assay type: ADME, organism-based; conditions: in vivo, 1.5 h; summary of the method: as §1
# Mus musculus [22] = species on record: Mus musculus; experiment: Biodistribution of [18F]-radiolabeled compound in the mouse blood after 90 minutes (average uptake in (%injected dose)/(% body weight); assay type: ADME, organism-based; conditions: in vivo, 1.5 h; summary of the method: as §1
# Mus musculus [23] = species on record: Mus musculus; experiment: Biodistribution of [18F]-radiolabeled compound in the mouse bone after 15 minutes (average uptake in (%injected dose)/(% body weight); assay type: ADME, organism-based, Bone element; conditions: in vivo, 0.25 h; summary of the method: as §1
# Mus musculus [24] = species on record: Mus musculus; experiment: Biodistribution of [18F]-radiolabeled compound in the mouse heart after 30 minutes (average uptake in (%injected dose)/(% body weight); assay type: ADME, organism-based; conditions: in vivo, 0.5 h; summary of the method: as §1
# Mus musculus [25] = species on record: Mus musculus; experiment: Biodistribution of [18F]-radiolabeled compound in the mouse lung after 90 minutes (average uptake in (%injected dose)/(% body weight); assay type: ADME, organism-based; conditions: in vivo, 1.5 h; summary of the method: as §1
compound,measurement,setting,value
CN1CC=C(c2ccccc2CF)CC1,Time,Mus musculus [1],1.99 min
same,Time,Mus musculus [2],2.54 min
same,Time,Mus musculus [3],1.88 min
same,Time,Mus musculus [4],1.36 min
same,Time,Mus musculus [5],2.22 min
same,Time,Mus musculus [6],0.76 min
same,Time,Mus musculus [7],1.06 min
same,Time,Mus musculus [8],0.65 min
same,Vmax,Rattus norvegicus,609 nM hr-1 (mg of protein)-1
same,Time,Mus musculus [9],2.64 min
same,Ratio,[10],3.83
same,Time,Mus musculus [11],1.6 min
same,Time,Mus musculus [12],0.66 min
same,Time,Mus musculus [13],0.43 min
same,Time,Mus musculus [14],6.33 min
same,Time,Mus musculus [15],1.84 min
same,Time,Mus musculus [16],2.54 min
same,Time,Mus musculus [17],2.3 min
same,Time,Mus musculus [18],0.87 min
same,Time,Mus musculus [19],1.37 min
same,Time,Mus musculus [20],2.41 min
same,Time,Mus musculus [21],0.95 min
same,Time,Mus musculus [22],0.25 min
same,Time,Mus musculus [23],1.58 min
same,Time,Mus musculus [24],2.03 min
same,Time,Mus musculus [25],1.46 min
